How the values were obtained:
A-431 = experiment: Cytotoxicity against human A431 cells overexpressing EGFR after 72 hrs by MTT assay; conditions: A-431, 72 h
[1] = molecular target: Receptor tyrosine-protein kinase erbB-2 (Homo sapiens, UniProt P04626); experiment: Inhibition of human ErbB2 preincubated for 2 hrs prior addition of ATP by HTRF assay
Outline: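 Wild-type ErbB-2(676–1255) was used in an HTRF KinEASE-TK format. Kinase, substrate peptide and inhibitor were combined, and ATP started the reaction. Detection used Eu-cryptate anti-phosphotyrosine antibody plus XL665-streptavidin, with time-resolved FRET read after 320 excitation. The emission ratio across ten concentrations (0.01–10,000 nM, including no inhibitor) gave IC50, with duplicate reactions and ≥2 independent determinations.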

[2] = molecular target: Epidermal growth factor receptor (Homo sapiens, UniProt P00533); experiment: Inhibition of human EGFR preincubated 2 hrs prior addition of ATP by HTRF assay
Epidermal growth factor receptor, sequence (P00533 whole entry): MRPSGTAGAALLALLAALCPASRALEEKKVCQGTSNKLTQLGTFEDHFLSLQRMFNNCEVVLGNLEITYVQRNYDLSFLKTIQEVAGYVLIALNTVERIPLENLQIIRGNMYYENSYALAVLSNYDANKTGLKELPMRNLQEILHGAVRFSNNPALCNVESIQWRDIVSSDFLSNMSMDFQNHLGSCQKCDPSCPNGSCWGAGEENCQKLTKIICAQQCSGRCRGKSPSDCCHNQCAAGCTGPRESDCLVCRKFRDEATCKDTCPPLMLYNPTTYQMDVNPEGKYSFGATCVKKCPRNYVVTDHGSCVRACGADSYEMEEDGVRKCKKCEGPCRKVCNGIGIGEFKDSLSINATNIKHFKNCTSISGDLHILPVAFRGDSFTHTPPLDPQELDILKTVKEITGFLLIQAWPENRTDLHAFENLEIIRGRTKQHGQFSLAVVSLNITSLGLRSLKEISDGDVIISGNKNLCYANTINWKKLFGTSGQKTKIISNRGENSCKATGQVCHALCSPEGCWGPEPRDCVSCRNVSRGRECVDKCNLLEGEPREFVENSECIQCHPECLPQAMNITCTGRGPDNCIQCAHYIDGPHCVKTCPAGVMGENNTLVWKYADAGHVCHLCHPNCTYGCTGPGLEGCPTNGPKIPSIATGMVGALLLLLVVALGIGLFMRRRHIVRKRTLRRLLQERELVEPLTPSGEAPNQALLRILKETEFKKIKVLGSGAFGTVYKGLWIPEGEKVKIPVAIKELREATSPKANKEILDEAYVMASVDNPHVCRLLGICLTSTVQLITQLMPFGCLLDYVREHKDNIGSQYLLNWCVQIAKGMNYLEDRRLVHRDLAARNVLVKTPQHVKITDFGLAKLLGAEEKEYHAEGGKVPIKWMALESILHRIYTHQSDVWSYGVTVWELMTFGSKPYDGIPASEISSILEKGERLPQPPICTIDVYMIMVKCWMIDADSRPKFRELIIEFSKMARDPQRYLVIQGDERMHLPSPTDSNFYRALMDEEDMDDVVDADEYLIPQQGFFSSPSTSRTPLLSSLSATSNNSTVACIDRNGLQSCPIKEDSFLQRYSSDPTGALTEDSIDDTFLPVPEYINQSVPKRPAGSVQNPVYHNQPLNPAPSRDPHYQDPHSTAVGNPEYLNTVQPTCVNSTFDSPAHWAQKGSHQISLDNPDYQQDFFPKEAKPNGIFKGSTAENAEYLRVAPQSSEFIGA

SK-OV-3 = experiment: Cytotoxicity against human SKOV3 cells overexpressing ErbB2 after 72 hrs by MTT assay; conditions: SK-OV-3, 72 h

Receptor tyrosine-protein kinase erbB-2, sequence (P04626 whole entry): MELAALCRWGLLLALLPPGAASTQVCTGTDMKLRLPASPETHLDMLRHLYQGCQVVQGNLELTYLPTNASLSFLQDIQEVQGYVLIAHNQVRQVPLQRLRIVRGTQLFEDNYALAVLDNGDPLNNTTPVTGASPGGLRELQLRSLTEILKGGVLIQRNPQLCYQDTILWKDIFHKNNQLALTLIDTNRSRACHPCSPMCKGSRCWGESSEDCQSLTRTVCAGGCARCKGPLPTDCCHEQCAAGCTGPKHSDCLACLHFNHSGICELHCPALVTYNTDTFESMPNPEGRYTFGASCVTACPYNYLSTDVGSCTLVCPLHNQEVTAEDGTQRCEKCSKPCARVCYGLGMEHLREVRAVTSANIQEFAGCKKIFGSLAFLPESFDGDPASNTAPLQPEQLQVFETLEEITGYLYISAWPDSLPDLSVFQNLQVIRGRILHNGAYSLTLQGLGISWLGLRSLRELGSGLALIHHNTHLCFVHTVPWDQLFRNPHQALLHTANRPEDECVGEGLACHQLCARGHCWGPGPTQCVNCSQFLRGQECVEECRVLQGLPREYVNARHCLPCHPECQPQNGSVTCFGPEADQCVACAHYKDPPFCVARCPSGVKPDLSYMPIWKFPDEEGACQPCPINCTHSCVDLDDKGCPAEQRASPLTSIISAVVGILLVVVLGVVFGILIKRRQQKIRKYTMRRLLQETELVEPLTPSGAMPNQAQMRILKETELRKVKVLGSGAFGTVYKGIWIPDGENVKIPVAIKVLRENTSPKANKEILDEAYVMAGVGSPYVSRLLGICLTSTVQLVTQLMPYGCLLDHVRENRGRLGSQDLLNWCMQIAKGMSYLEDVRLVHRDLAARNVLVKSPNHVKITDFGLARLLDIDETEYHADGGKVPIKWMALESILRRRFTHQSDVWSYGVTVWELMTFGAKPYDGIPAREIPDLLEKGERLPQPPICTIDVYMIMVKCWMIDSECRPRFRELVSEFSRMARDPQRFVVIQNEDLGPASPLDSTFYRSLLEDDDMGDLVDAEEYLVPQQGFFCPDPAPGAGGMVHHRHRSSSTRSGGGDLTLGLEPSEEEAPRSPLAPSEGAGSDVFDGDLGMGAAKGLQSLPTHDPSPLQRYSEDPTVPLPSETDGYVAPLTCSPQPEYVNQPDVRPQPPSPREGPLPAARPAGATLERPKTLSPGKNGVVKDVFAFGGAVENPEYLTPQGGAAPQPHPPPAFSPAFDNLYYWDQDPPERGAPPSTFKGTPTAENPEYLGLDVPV

Row | IC50 [1] [µM] | IC50 [2] [µM] | Compound | IC50 (A-431) [µM] | IC50 (SK-OV-3) [µM]
1 | > 10 | > 10 | COc1ccc(OCC(=O)Nc2cccc(Oc3cc(Nc4ccc(OCc5cccc(F)c5)c(Cl)c4)ncn3)c2)cc1OC | 6.42 | 
2 | 0.038 | 0.048 | N#CCC(=O)Nc1cccc(Oc2cc(Nc3ccc(OCc4cccc(F)c4)c(Cl)c3)ncn2)c1 | 5.17 | 8.42
3 | 1.23 | 0.523 | COc1ccc(/C=C/C(=O)Nc2cccc(Oc3cc(Nc4ccc(OCc5cccc(F)c5)c(Cl)c4)ncn3)c2)cc1OC | > 20 | > 30
4 | 0.135 | 0.108 | CC(=O)Nc1cccc(Oc2cc(Nc3ccc(OCc4cccc(F)c4)c(Cl)c3)ncn2)c1 | 12 | 3.95
5 | 2.14 | 0.721 | O=C(COc1cc(F)c(F)c(F)c1)Nc1cccc(Oc2cc(Nc3ccc(OCc4cccc(F)c4)c(Cl)c3)ncn2)c1 | 13.2 | > 30
6 | 0.834 | 0.627 | O=C(Cc1cc(F)c(F)cc1F)Nc1cccc(Oc2cc(Nc3ccc(OCc4cccc(F)c4)c(Cl)c3)ncn2)c1 | 9.29 | 26.1
7 | 0.079 | 0.065 | O=C(COc1ccccc1)Nc1cccc(Oc2cc(Nc3ccc(OCc4cccc(F)c4)c(Cl)c3)ncn2)c1 | 14.9 | 9.1

More lines, now with the values behind:

Row | Compound | IC50 [1] [µM] | IC50 [2] [µM] | IC50 (A-431) [µM] | IC50 (SK-OV-3) [µM]
8 | O=C(Nc1cccc(Oc2cc(Nc3ccc(OCc4cccc(F)c4)c(Cl)c3)ncn2)c1)c1ccc([N+](=O)[O-])cc1 | > 10 | > 10 | 6.72 | 10.2
9 | Nc1cc(Nc2cccc(Oc3cc(Nc4ccc(OCc5cccc(F)c5)c(Cl)c4)ncn3)c2)ncn1 | 0.042 | 0.061 | 4.24 | 0.71
10 | O=[N+]([O-])c1cccc(Oc2cc(Nc3ccc(OCc4cccc(F)c4)c(Cl)c3)ncn2)c1 | 2.42 | 1.2 | 10.4 | > 30
11 | O=C(/C=C/c1ccccc1)Nc1cccc(Oc2cc(Nc3ccc(OCc4cccc(F)c4)c(Cl)c3)ncn2)c1 | 3.74 | 1.67 | 11.2 | 20.7
12 | O=C(/C=C/c1ccc(F)cc1)Nc1cccc(Oc2cc(Nc3ccc(OCc4cccc(F)c4)c(Cl)c3)ncn2)c1 | 1.29 | 0.821 | 18.1 | > 30
13 | C=CC(=O)Nc1cccc(Oc2cc(Nc3ccc(OCc4cccc(F)c4)c(Cl)c3)ncn2)c1 | 0.029 | 0.037 | 3.25 | 0.89
14 | CCOC(=O)CNc1cccc(Oc2cc(Nc3ccc(OCc4cccc(F)c4)c(Cl)c3)ncn2)c1 | 0.219 |  |  | 9.18
15 | Fc1cccc(COc2ccc(Nc3cc(Oc4cccc(NCc5ccccc5)c4)ncn3)cc2Cl)c1 | > 10 | > 10 | 3.11 | 17.9
16 | CS(=O)(=O)CCNCc1ccc(-c2ccc3ncnc(Nc4ccc(OCc5cccc(F)c5)c(Cl)c4)c3c2)o1 [LAPATINIB] |  |  |  | 2.99
17 | CCOC(=O)/C=C/C(=O)Nc1cccc(Oc2cc(Nc3ccc(OCc4cccc(F)c4)c(Cl)c3)ncn2)c1 | 0.196 | 0.129 | 7 | 1.29
18 | Nc1cccc(Oc2cc(Nc3ccc(OCc4cccc(F)c4)c(Cl)c3)ncn2)c1 | 0.559 | 0.473 | 8.92 | 12.2
